Assay results reported in publication PMC5298935 (The FEBS journal, 2016).
Read-outs that look alike come from different tables or passages of the source. Square brackets hold non-standard residues; d marks the D form. Peptide text beside a SMILES is read from it. pS = N[C@@H](COP(=O)(O)O)C(=O)O

Columns and labels:
[1] = target: Pin1-FL (with 6X-His tag) (Homo sapiens, UniProt Q13526); test: Biolayer interferometry; type: binding
Summary of the method: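 Ni-NTA biosensors loaded with 10 μg/mL His-tagged full-length Pin1 for 600 s, quenched 300 s with buffer plus 10 mM imidazole and 25 μg/mL biotin. Association with singly or dually phosphorylated peptide at 80–1.25 μM for 600 s, then 600 s dissociation in buffer. Buffer: 10 mM HEPES, 20 mM NaCl, 0.1 mM TCEP, pH 7.4; 25°C. Pin1-free sensors served as nonspecific-binding reference.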

Pin1-FL [2] = target: T1, Pin1-FL (Homo sapiens, UniProt Q13526); type: binding; conditions: B = C-terminal site
Summary of the method: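 Full-length Pin1 underwent reverse titration with dually phosphorylated peptides; HSQC perturbations in N and H dimensions were fit separately (fmincon). The multistate model added two bivalent states, each with its own Keq. Non-bivalent KD and bound shifts were fixed from single-site titrations. Residues needed distinct bound shifts per motif. Reduced chi-square used σH 0.00407 and σN 0.0205 ppm.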

Pin1-FL [3] = target: T1, Pin1-FL; test: Simulation of Pin1-FL binding at low micromolar concentrations

T1 sequence (Q13526 whole entry): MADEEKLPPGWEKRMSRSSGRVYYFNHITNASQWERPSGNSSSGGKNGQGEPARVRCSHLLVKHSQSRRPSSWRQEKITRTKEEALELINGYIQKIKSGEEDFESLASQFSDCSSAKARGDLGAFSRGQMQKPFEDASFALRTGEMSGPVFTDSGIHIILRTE
Sequence of Pin1-FL (with 6X-His tag) (Q13526 whole entry): as above

| Pin1 binding detected by biolayer interferometry ([1]; peptide 1.25-80 μM, BLI buffer pH 7.4, 25°C) | KeqB:WW (Fitted Keq^A:WW, Keq^B:WW and Δδbound for bivalent states) (Pin1-FL [2]; nitrogen dimension) | KeqB:WW (Fitted Keq^A:WW, Keq^B:WW and Δδbound for bivalent states) (Pin1-FL [2]; proton dimension) | ΔGequiv (change in Gibbs free energy) (Pin1-FL [3]; corresponds to the equivalent bimolecular KD at 20 μM peptide) | total fraction of bound Pin1 (Pin1-FL [3]; simulated, 20 μM peptide, total Pin1 ~0.5 μM, sum of all bound Pin1 species divided by total Pin1) | Kd [1] | SMILES |
| --- | --- | --- | --- | --- | --- | --- |
| not measurable |  |  |  |  |  | CC(C)C[C@H](NC(=O)[C@H](Cc1ccccc1)NC(=O)[C@@H](NC(=O)[C@@H](N)CO)[C@@H](C)O)C(=O)N[C@@H](COP(=O)(O)O)C(=O)N1CCC[C@H]1C(=O)N[C@@H](C)C(=O)N[C@@H](Cc1ccccc1)C(=O)N1CCC[C@H]1C(=O)NCC(=O)O [p144] (H-STFL[pS]PAFPG-OH) |
|  | 0.02 | 0.43 | -7.49 kcal/mol | 0.85 | 1000 nM | CC(=O)N[C@@H](CCC(=O)O)C(=O)N[C@@H](C)C(=O)N[C@@H](CCC(=O)O)C(=O)N[C@@H](C)C(=O)N[C@@H](Cc1c[nH]c2ccccc12)C(=O)N[C@@H](COP(=O)(O)O)C(=O)N1CCC[C@H]1C(=O)N[C@@H](CCCNC(=N)N)C(=O)N[C@@H](CCCCN)C(=O)N[C@@H](CC(C)C)C(=O)N1CCC[C@H]1C(=O)N[C@@H](CO)C(=O)N[C@@H](CO)C(=O)N[C@@H](C)C(=O)N[C@@H](CO)C(=O)N[C@H](C(=O)N[C@@H](Cc1ccccc1)C(=O)N[C@@H](CC(C)C)C(=O)N[C@@H](COP(=O)(O)O)C(=O)N1CCC[C@H]1C(=O)N[C@@H](C)C(=O)N[C@@H](Cc1ccccc1)C(=O)N1CCC[C@H]1C(=O)NCC(N)=O)[C@@H](C)O [p131/p144] (Ac-EAEAW[pS]PRKLPSSASTFL[pS]PAFPG-NH2) |
